Measurements as given in ChEMBL document CHEMBL4177556, “Novel 5-HT7R antagonists, arylsulfonamide derivatives of (aryloxy)propyl piperidines: Add-on effect to the antidepressant activity of SSRI and DRI, and pro-cognitive profile” (Bioorg Med Chem, 2017).
Active and inactive are the calls of the source.

Assays:
[1] = target: 5-hydroxytryptamine receptor 7 (Homo sapiens, UniProt P34969); assay: Displacement of [3H]-5-CT from human 5-HT7b receptor expressed in HEK293 cells after 1 hr by microbeta counting analysis; assay type: cell-based
Method in brief: (§1)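 Membranes from stably transfected HEK293 or CHO-K1 cells, homogenized, centrifuged twice at 35,000g, with 15 min at 37 °C in between. Receptor-specific Tris-HCl buffers with MgCl2, plus EDTA, pargyline or ascorbate as applicable. Incubated 1 h at 37 °C (5-HT1A at room temperature), filtered, and bound radioactivity counted.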

Homo sapiens = organism: Homo sapiens; assay: Selectivity ratio of Ki for human 5-HT1A receptor to Ki for human 5-HT7b receptor
[2] = target: T1, 5-hydroxytryptamine receptor 1A (Homo sapiens, UniProt P08908); assay: Displacement of [3H]-8-OH-DPAT from human 5-HT1A receptor expressed in HEK293 or CHO-K1 cells after 1 hr by microbeta counting analysis; assay type: cell-based; method in brief: as §1
T1 sequence (P08908 whole entry): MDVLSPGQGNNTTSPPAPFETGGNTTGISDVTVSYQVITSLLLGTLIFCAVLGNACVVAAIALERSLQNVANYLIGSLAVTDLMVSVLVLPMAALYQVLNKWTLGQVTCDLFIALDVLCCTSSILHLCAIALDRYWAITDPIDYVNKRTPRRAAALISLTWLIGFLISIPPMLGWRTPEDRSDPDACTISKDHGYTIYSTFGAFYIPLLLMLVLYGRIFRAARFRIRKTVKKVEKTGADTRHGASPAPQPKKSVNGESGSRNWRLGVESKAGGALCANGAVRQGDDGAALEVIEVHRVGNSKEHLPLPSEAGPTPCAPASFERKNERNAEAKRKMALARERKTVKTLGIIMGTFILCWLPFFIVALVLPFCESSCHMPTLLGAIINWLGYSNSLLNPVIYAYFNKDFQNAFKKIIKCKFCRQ

Mus musculus [3] = assay: Antidepressant-like activity in C57BL/6J mouse at 2.5 mg/kg measured during 6 mins session by tail suspension test; assay type: functional, organism-based
Method in brief: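 Male C57BL/6J mice (22–26 g), 7–9 per group. Compound in distilled water, i.p. at 10 ml/kg, 60 min before test. Mice suspended by tail from a strain-gauge hook for 6 min. Struggling episodes, average event force and immobility (force below 0.20 N threshold) recorded automatically. One-way ANOVA with Bonferroni; mean ± SEM.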

Rattus norvegicus = assay: Cognitive enhancement effect in Sprague-Dawley rat memory impairment model assessed as reversal of natural forgetting impairment at 1 mg/kg, ip administered 30 mins prior to test measured after 24 hrs by novel object recognition test; assay type: functional, organism-based
Method in brief: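 Male Sprague–Dawley rats (about 250 g), handled and acclimatized. Habituated to an open field arena (25 lx) for 5 min, 24 h before testing. Two 3-min trials (T1, T2) separated by a 24 h inter-trial interval. Drug given i.p. 30 min before T1. Object exploration video-tracked; discrimination index = (EB−EA)/(EA+EB).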

Mus musculus [4] = assay: Antidepressant-like activity in Swiss albino mouse assessed as decrease in immobility time at 10 mg/kg measured during last 4 mins of 6 mins test by forced swim test relative to control; assay type: functional; design: scale not given: the % may be the effect or the level left
Method in brief: (§2)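 Porsolt swim test in male Swiss albino mice (22–26 g), 7–10 per dose, each used once, run 09:00–14:00 by a blinded observer. Drugs in distilled water, i.p. at 10 ml/kg: escitalopram 30 min before test, others 60 min. Immobility scored during the last 4 min of a 6 min swim at 23–25 °C. One-way ANOVA with Bonferroni vs vehicle.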

Mus musculus [5] = assay: Antidepressant-like activity in Swiss albino mouse assessed as decrease in immobility time at 2.5 mg/kg measured during last 4 mins of 6 mins test by forced swim test relative to control; assay type: functional; design: scale not given: the % may be the effect or the level left; method in brief: as §2
Mus musculus [6] = assay: Antidepressant-like activity in C57BL/6J mouse assessed as increase in average force of fights at 20 mg/kg measured during 6 mins session by tail suspension test; assay type: functional, organism-based
Method in brief: (§3)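 C57BL/6J male mice (22–26 g), 7–9 per group. Escitalopram in distilled water, i.p. at 10 ml/kg, 30 min before test. Tail suspension on a strain gauge for 6 min, scoring fight force, episode count and immobility below a 0.20 N threshold. One-way ANOVA with Bonferroni.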

Mus musculus [7] = assay: Antidepressant-like activity in C57BL/6J mouse assessed as decrease in immobility time at 5 to 20 mg/kg measured during 6 mins session by tail suspension test; assay type: functional, organism-based; method in brief: as §3
Mus musculus [8] = assay: Antidepressant-like activity in Swiss albino mouse assessed as decrease in immobility time at 1.25 mg/kg measured during last 4 mins of 6 mins test by forced swim test relative to control; assay type: functional; design: scale not given: the % may be the effect or the level left; method in brief: as §2
Mus musculus [9] = assay: Antidepressant-like activity in Swiss albino mouse assessed as decrease in immobility time at 0.625 mg/kg measured during last 4 mins of 6 mins test by forced swim test; assay type: functional, organism-based; method in brief: as §2

5-hydroxytryptamine receptor 7, sequence (P34969 whole entry): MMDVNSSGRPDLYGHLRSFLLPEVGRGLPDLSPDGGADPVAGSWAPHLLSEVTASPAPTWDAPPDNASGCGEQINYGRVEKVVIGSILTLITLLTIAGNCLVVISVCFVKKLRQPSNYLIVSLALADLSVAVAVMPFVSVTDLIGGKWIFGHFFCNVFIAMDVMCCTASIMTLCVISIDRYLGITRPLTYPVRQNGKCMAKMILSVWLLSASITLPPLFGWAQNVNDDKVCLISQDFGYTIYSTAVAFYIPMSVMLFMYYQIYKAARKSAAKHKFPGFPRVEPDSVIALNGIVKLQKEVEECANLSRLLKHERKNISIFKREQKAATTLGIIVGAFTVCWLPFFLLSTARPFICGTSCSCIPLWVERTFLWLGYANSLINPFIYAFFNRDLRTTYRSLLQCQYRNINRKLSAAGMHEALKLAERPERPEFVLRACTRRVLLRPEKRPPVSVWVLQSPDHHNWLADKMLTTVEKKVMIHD

| SMILES | Ki [1] [nM] | Ratio Ki (Homo sapiens) | Ki [2] [nM] | other results |
| --- | --- | --- | --- | --- |
| CC(C)c1ccccc1OCC(O)CN1CCC(NS(=O)(=O)c2cccc(F)c2)CC1 (stereo not drawn) | 213 | 4 | 742 |  |
| O=S(=O)(NC1CCN(CC(O)COc2ccccc2-c2ccccc2)CC1)c1ccc(F)cc1 (stereo not drawn) | 59 | 22 | 1320 |  |
| CC(C)c1ccccc1OCC(C)N1CCC(NS(=O)(=O)c2cccc(F)c2)CC1 (stereo not drawn) | 170 | 6 | 962 |  |
| O=S(=O)(NC1CCN(CCCOc2ccccc2-c2ccccc2)CC1)c1cccc(Cl)c1 | 52 | 31 | 1630 |  |
| CC1CCN(CC[C@H]2CCCN2S(=O)(=O)c2cccc(O)c2)CC1 |  |  |  | Activity (Mus musculus [3]): Active; Activity (Rattus norvegicus): Active; Activity (Mus musculus [4]): 31% |
| CN(C)CCC[C@@]1(c2ccc(F)cc2)OCc2cc(C#N)ccc21 [ESCITALOPRAM] |  |  |  | Activity (Mus musculus [5]): 34%; Activity (Mus musculus [6]): Active; Activity (Mus musculus [7]): Active; Activity (Mus musculus [8]): 27%; Activity (Mus musculus [9]): inactive |
| O=S(=O)(NC1CCN(CCCOc2ccccc2-c2ccccc2)CC1)c1ccc(F)cc1 | 58 | 32 | 1840 |  |
